Reference: ChEMBL document CHEMBL4842360, “Discovery of a Bicyclic Peptidyl Pan-Ras Inhibitor” (J Med Chem, 2021)
Active and inactive are the calls of the source. The calls are words filed in the database; no cut-off is given here. Numbered stars: 1 amine (or outer) side, 2 acyl side, 3 side chain; on linkers, the order of the positions; unused ones are H or OH. Bridge positions count the residues as written; N and C are the ends. Square brackets hold non-standard residues; d marks the D form. Peptide text beside a SMILES is read from it. Trimesoyl = O=C(c1cc(C(=O)[*:2])cc(C(=O)[*:3])c1)[*:1]; d2Nal = N[C@H](Cc1ccc2ccccc2c1)C(=O)O; Phg = N[C@H](C(=O)O)c1ccccc1; Orn = NCCC[C@H](N)C(=O)O; Dap = NC[C@H](N)C(=O)O

What was measured:
[1] = Drug distribution in human A549 cells assessed as diffuse fluorescence throughout the entire cell volume at 5 uM incubated for 2 hrs by live-cell confocal microscopy; assay type: ADME, cell-based; details: a549, 2 h
Outline: (§1)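 HeLa, H358 or A549 cells treated with 5 μM fluorescein-labeled peptide for 2 h, then imaged by live-cell confocal microscopy for intracellular fluorescence pattern.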

[2] = test system: NCI-H358; assay: Induction of apoptosis in human NCI-H358 cells assessed as necrotic cells at 5 uM incubated for 24 hrs by Alexa Fluor 488 annexin V/propidium iodide staining based assay (reference value: 0.699%); assay type: functional
[3] = test system: NCI-H358; assay: Induction of apoptosis in human NCI-H358 cells assessed as late apoptotic cells at 10 uM incubated for 24 hrs by Alexa Fluor 488 annexin V/propidium iodide staining based assay (reference value: […]); assay type: functional
[4] = Drug distribution in human HeLa cells assessed as diffuse fluorescence throughout the entire cell volume at 5 uM incubated for 2 hrs by live-cell confocal microscopy; assay type: ADME, cell-based; outline: as §1
[5] = test system: NCI-H358; assay: Induction of apoptosis in human NCI-H358 cells assessed as early apoptotic cells at 5 uM incubated for 24 hrs by Alexa Fluor 488 annexin V/propidium iodide staining based assay (reference value: 3.05%); assay type: functional
[6] = test system: NIH3T3; assay: Cytotoxicity against mouse NIH3T3 cells incubated for 96 hrs by CellTiter-Glo2 assay; assay type: cell-based; details: NIH3T3, 96 h
Outline: (§2)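 Cells plated at 5,000/well, grown overnight, then exposed to serially diluted peptide (0–40 μM) in medium with 10% FBS for 96 h at 37 °C, 5% CO2. Viability read by CellTiter-Glo 2.0 luminescence after 15 min at RT.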

[7] = test system: NCI-H358; assay: Induction of membrane disruption in human H358 cells assessed as LDH release up to 20 uM incubated for 45 mins by absorbance method; assay type: functional, cell-based; details: dose microM <=20, time […]
[8] = test system: NCI-H358; assay: Induction of apoptosis in human NCI-H358 cells assessed as late apoptotic cells at 5 uM incubated for 24 hrs by Alexa Fluor 488 annexin V/propidium iodide staining based assay (reference value: […]); assay type: functional
[9] = test system: NCI-H358; assay: Antitumor activity against human NCI-H358 cells xenografted in mouse assessed as reduction in ERK phosphorylation at 1 to 5 mg/kg, iv administered for 9 days measured every other day by immunohistochemical staining method; assay type: functional, organism-based; details: dose 1-5 mg/kg, time 9.0 day
[10] = molecular target: Albumin (Bos taurus, UniProt P02769); assay: Binding affinity to bovine serum albumin; assay type: ADME
Outline: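 Fluorescein-labeled peptide (100 nM) incubated 1 h at RT with varying concentrations of control protein (BSA, GST-RBD, PNP, PTP1B or MDM2). KD derived from fluorescence polarization titration curves.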

[11] = Drug distribution in human A549 cells assessed as fluorescent puncta in cytoplasmic region at 5 uM incubated for 2 hrs by live-cell confocal microscopy; assay type: ADME, cell-based; details: a549, 2 h; outline: as §1
[12] = test system: NCI-H358; assay: Induction of apoptosis in human NCI-H358 cells assessed as necrotic cells at 10 uM incubated for 24 hrs by Alexa Fluor 488 annexin V/propidium iodide staining based assay (reference value: 0.699%); assay type: functional
[13] = test system: NCI-H358; assay: Induction of apoptosis in human NCI-H358 cells assessed as necrotic cells at 1 uM incubated for 24 hrs by Alexa Fluor 488 annexin V/propidium iodide staining based assay (reference value: 0.699%); assay type: functional
[14] = test system: HEK-293T; assay: Cytotoxicity against HEK293T cells incubated for 96 hrs by CellTiter-Glo2 assay; assay type: cell-based; details: Homo sapiens; outline: as §2
[15] = Drug distribution in human HeLa cells assessed as fluorescent puncta in cytoplasmic region at 5 uM incubated for 2 hrs by live-cell confocal microscopy; assay type: ADME, cell-based; outline: as §1
[16] = test system: NCI-H358; assay: Induction of apoptosis in human NCI-H358 cells assessed as late apoptotic cells at 1 uM incubated for 24 hrs by Alexa Fluor 488 annexin V/propidium iodide staining based assay (reference value: […]); assay type: functional
[17] = test system: A549; assay: Antitumor activity against human A549 cells xenografted in mouse assessed as average tumor volume at 1 mg/kg, iv administered for 9 days measured every other day (reference value: 100 mm3); assay type: functional; details: time 9 day
Outline: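 Nude mice given ~1.5 million A549 cells subcutaneously. Once tumors reached ~40 mm3, groups of n = 6 received peptide at 1 or 5 mg/kg/day or PBS vehicle by tail-vein injection for 9 days. Tumor volume was tracked, and tumors were weighed at harvest.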

Chain of Albumin (P02769 whole entry): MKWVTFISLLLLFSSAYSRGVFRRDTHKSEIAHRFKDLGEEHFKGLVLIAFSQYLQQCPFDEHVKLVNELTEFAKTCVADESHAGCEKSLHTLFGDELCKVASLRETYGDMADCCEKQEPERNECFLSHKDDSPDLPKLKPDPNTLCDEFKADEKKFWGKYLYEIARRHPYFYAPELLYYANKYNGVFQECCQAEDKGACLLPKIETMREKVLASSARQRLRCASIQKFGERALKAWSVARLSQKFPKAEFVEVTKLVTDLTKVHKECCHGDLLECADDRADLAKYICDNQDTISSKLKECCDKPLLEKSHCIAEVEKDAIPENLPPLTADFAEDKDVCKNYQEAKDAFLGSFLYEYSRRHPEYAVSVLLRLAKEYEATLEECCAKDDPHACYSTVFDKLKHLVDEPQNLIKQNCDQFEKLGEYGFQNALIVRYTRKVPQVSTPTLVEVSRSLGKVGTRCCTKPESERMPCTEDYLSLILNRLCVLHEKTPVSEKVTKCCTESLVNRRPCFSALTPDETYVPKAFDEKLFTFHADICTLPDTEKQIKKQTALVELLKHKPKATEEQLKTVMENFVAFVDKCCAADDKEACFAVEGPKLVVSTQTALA

For `C[C@@H](NC(=O)[C@H](Cc1ccccc1)NC(=O)[C@@H](CCCNC(=N)N)NC(=O)[C@H](CCCN)NC(=O)[C@@H]1CNC(=O)c2cc3cc(c2)C(=O)N[C@H](Cc2ccc4ccccc4c2)C(=O)N[C@@H](CO)C(=O)N[C@@H](CC(N)=O)C(=O)N[C@H](Cc2ccc4ccccc4c2)C(=O)N[C@@H](c2ccccc2)C(=O)N[C@@H](CCCCNC3=O)C(=O)N[C@H](Cc2ccccc2)C(=O)N[C@@H](CCC(N)=O)C(=O)N[C@H](CCCNC(=N)N)C(=O)N[C@@H](CCCNC(=N)N)C(=O)N1)C(N)=O` ([d2Nal]SN[d2Nal][Phg]K[dF]Q[dR]R[Dap][Orn][dR]F[dA]-NH2; linker N-6-11 via Trimesoyl), the Drug uptake [1] was “Active”, the Activity [2] was 1.14% and the Activity [3] was 80%. For the same molecule, the Drug uptake [4] was “Active”, the Activity [5] was 14.7% and the EC50 [6] was ≥ 20 µM. For the same molecule, the Activity [7] was “inactive”, the Activity [8] was 29.1% and the Activity [9] was “Active”. For the same molecule, the Kd [10] was 57 µM, the Drug uptake [11] was “Active” and the Activity [12] was 0.493%. For the same molecule, the Activity [13] was 0.226%, the EC50 [14] was ≥ 20 µM and the Drug uptake [15] was “Active”. For the same molecule, the Activity [16] was 8.91% and the Activity [17] was 50 mm3.
